{"source": "ChEMBL document CHEMBL1137705", "about": "“Study of 5-nitroindazoles' anti-Trypanosoma cruzi mode of action: electrochemical behaviour and ESR spectroscopic studies” (Eur J Med Chem, 2009)", "key": {"Trypanosoma cruzi [1]": {"system": "Trypanosoma cruzi", "experiment": "Growth inhibition of Trypanosoma cruzi CL-Brener clone epimastigotes […] at 25 uM measured on […] by Brener method", "format": "functional", "settings": "120 h, read-out: GI", "how_it_was_run": "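Axenic epimastigote culture (CL Brener) ran at 28 °C in BHI-tryptose with 5% FBS. Start density was 1 × 10⁶ cells/mL, with drug added from a DMSO stock (final ≤0.4%). %GI = {1 − [(Ap − A0p)/(Ac − A0c)]} × 100, using A600 at day 5 and day 0, drug versus drug-free control. Means of three experiments.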"}, "Trypanosoma cruzi [2]": {"system": "Trypanosoma cruzi", "experiment": "Antitrypanosomal activity against Trypanosoma cruzi SN3 trypomastigotes infected in african green monkey Vero cells assessed as parasite viability at 11 uM after 24 hrs by MTT assay", "format": "functional", "how_it_was_run": "(§1)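 Vero cells were infected with SN-3 metacyclic trypomastigotes, then reinfected at 1 × 10⁶ parasites per 25 cm². Harvested trypomastigotes (1 × 10⁷) were incubated in FBS-RPMI at 37 °C for 24 h with or without compound. MTT was added to an aliquot at 0.5 mg/mL final, 28 °C for 4 h. SDS–HCl solubilisation ran overnight. Read-out was A570, reference 690 nm; untreated parasites = 100% viability.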"}, "Trypanosoma cruzi [3]": {"system": "Trypanosoma cruzi", "experiment": "Antitrypanosomal activity against Trypanosoma cruzi CL-Brener clone epimastigotes […] measured on […] by Brener method", "format": "functional, organism-based", "settings": "120 h", "how_it_was_run": "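CL Brener epimastigotes were grown axenically at 28 °C in BHI-tryptose with 5% FBS. Day-0 inoculum was 1 × 10⁶ cells/mL from a 10-day stationary culture. Drug came from a DMSO stock, with final DMSO ≤0.4%; control had 0.4% DMSO and no drug. A600 was read daily. IC50 was the concentration reducing the day-5 absorbance ratio versus control to 50%.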"}, "Trypanosoma cruzi [4]": {"system": "Trypanosoma cruzi", "experiment": "Antitrypanosomal activity against Trypanosoma cruzi SN3 trypomastigotes infected in african green monkey Vero cells assessed as parasite viability at 12.5 uM after 24 hrs by MTT assay", "format": "functional"}, "Trypanosoma cruzi [5]": {"system": "Trypanosoma cruzi", "experiment": "Antitrypanosomal activity against Trypanosoma cruzi SN3 trypomastigotes infected in african green monkey Vero cells assessed as parasite viability at 16.4 uM after 24 hrs by MTT assay", "format": "functional"}, "Trypanosoma cruzi [6]": {"system": "Trypanosoma cruzi", "experiment": "Antitrypanosomal activity against Trypanosoma cruzi SN3 trypomastigotes infected in african green monkey Vero cells assessed as parasite viability at 6.6 uM after 24 hrs by MTT assay", "format": "functional"}, "Trypanosoma cruzi [7]": {"system": "Trypanosoma cruzi", "experiment": "Induction of nitro-anion radical production in epimastigotes form of Trypanosoma cruzi Tulahuen microsomes at 1 mM after 25 mins by ESR spectroscopy", "format": "functional", "settings": "Microsome"}, "Trypanosoma cruzi [8]": {"system": "Trypanosoma cruzi", "experiment": "Antitrypanosomal activity against Trypanosoma cruzi SN3 trypomastigotes infected in african green monkey Vero cells assessed as parasite viability at 22 uM after 24 hrs by MTT assay", "format": "functional", "how_it_was_run": "as §1"}, "Trypanosoma cruzi [9]": {"system": "Trypanosoma cruzi", "experiment": "Induction of nitro-anion radical production in epimastigotes form of Trypanosoma cruzi Tulahuen microsomes at 2 mM after 25 mins by ESR spectroscopy", "format": "functional", "settings": "Microsome"}}, "note": "Active and inactive are the calls of the source. The calls are words filed in the database; no cut-off is given here.", "data": [{"smiles": "O=[N+]([O-])c1ccc2c(c1)c(OCc1ccccc1)nn2CCOCCN1CCCCC1", "values": [{"measurement": "inhibition of growth at 25 µM", "setting": "Trypanosoma cruzi [1]", "result": 24, "unit": "%"}]}, {"smiles": "CCCCNCCCCCn1nc(OCc2ccccc2)c2cc([N+](=O)[O-])ccc21", "values": [{"measurement": "Activity", "setting": "Trypanosoma cruzi [2]", "result": -0.37, "unit": "%"}, {"measurement": "inhibition of growth at 25 µM", "setting": "Trypanosoma cruzi [1]", "result": 94, "unit": "%"}, {"measurement": "IC50", "setting": "Trypanosoma cruzi [3]", "result": 11, "unit": "µM"}]}, {"smiles": "CC1CS(=O)(=O)CCN1/N=C/c1ccc([N+](=O)[O-])o1", "note": "(configuration not stated) [NIFURTIMOX]", "values": [{"measurement": "inhibition of growth at 25 µM", "setting": "Trypanosoma cruzi [1]", "result": 100, "unit": "%"}, {"measurement": "IC50", "setting": "Trypanosoma cruzi [3]", "result": 3.4, "unit": "µM"}]}, {"smiles": "C[N+](C)([O-])CCOCCn1nc(OCc2ccccc2)c2cc([N+](=O)[O-])ccc21", "values": [{"measurement": "inhibition of growth at 25 µM", "setting": "Trypanosoma cruzi [1]", "result": 6, "unit": "%"}]}, {"smiles": "O=[N+]([O-])c1ccc2c(c1)c(O)nn2CCOCCN1CCSCC1", "values": [{"measurement": "inhibition of growth at 25 µM", "setting": "Trypanosoma cruzi [1]", "result": 0, "unit": "%"}]}, {"smiles": "CN(C)CCCCCn1nc(OCc2ccccc2)c2cc([N+](=O)[O-])ccc21", "values": [{"measurement": "Activity", "setting": "Trypanosoma cruzi [4]", "result": 0.49, "unit": "%"}, {"measurement": "inhibition of growth at 25 µM", "setting": "Trypanosoma cruzi [1]", "result": 100, "unit": "%"}]}, {"smiles": "CN(C)CCCCCn1nc(OCc2ccccc2)c2ccccc21", "values": [{"measurement": "inhibition of growth at 25 µM", "setting": "Trypanosoma cruzi [1]", "result": 18, "unit": "%"}]}, {"smiles": "O=[N+]([O-])c1ccc2c(c1)c(O)nn2CCOCCN1CCCCC1", "values": [{"measurement": "inhibition of growth at 25 µM", "setting": "Trypanosoma cruzi [1]", "result": 9, "unit": "%"}]}, {"smiles": "CN(C)CCOCCn1nc(OCc2ccccc2)c2cc([N+](=O)[O-])ccc21", "values": [{"measurement": "Activity", "setting": "Trypanosoma cruzi [5]", "result": 0.56, "unit": "%"}, {"measurement": "inhibition of growth at 25 µM", "setting": "Trypanosoma cruzi [1]", "result": 80, "unit": "%"}]}, {"smiles": "O=[N+]([O-])c1ccc2c(c1)c(OCc1ccccc1)nn2CCCCCN1CCCCC1", "values": [{"measurement": "Activity", "setting": "Trypanosoma cruzi [6]", "result": 0.29, "unit": "%"}, {"measurement": "inhibition of growth at 25 µM", "setting": "Trypanosoma cruzi [1]", "result": 100, "unit": "%"}]}, {"smiles": "CN(C)CCOCCn1nc(O)c2cc([N+](=O)[O-])ccc21", "values": [{"measurement": "inhibition of growth at 25 µM", "setting": "Trypanosoma cruzi [1]", "result": 3, "unit": "%"}]}, {"smiles": "COc1nn(CCOCCN2CCCCC2)c2ccc([N+](=O)[O-])cc12", "values": [{"measurement": "inhibition of growth at 25 µM", "setting": "Trypanosoma cruzi [1]", "result": 25, "unit": "%"}]}, {"smiles": "O=[N+]([O-])c1ccc2c(c1)c(OCc1ccccc1)nn2CCOCC[N+]1([O-])CCCCC1", "values": [{"measurement": "inhibition of growth at 25 µM", "setting": "Trypanosoma cruzi [1]", "result": 0, "unit": "%"}]}, {"smiles": "O=c1c2cc([N+](=O)[O-])ccc2n2n1CCCCC2", "values": [{"measurement": "inhibition of growth at 25 µM", "setting": "Trypanosoma cruzi [1]", "result": 4, "unit": "%"}]}, {"smiles": "O=[N+]([O-])c1ccc2c(c1)c(OCc1ccccc1)nn2CCOCCN1CCSCC1", "values": [{"measurement": "inhibition of growth at 25 µM", "setting": "Trypanosoma cruzi [1]", "result": 20, "unit": "%"}]}, {"smiles": "O=c1c2cc([N+](=O)[O-])ccc2n2n1CCOCC2", "values": [{"measurement": "inhibition of growth at 25 µM", "setting": "Trypanosoma cruzi [1]", "result": 6, "unit": "%"}]}, {"smiles": "CCCCNCCCCCn1nc(OC)c2cc([N+](=O)[O-])ccc21", "values": [{"measurement": "Activity", "setting": "Trypanosoma cruzi [7]", "result": "Active"}, {"measurement": "Activity", "setting": "Trypanosoma cruzi [8]", "result": 40.04, "unit": "%"}, {"measurement": "Activity", "setting": "Trypanosoma cruzi [9]", "result": "Active"}, {"measurement": "inhibition of growth at 25 µM", "setting": "Trypanosoma cruzi [1]", "result": 58, "unit": "%"}, {"measurement": "IC50", "setting": "Trypanosoma cruzi [3]", "result": 22, "unit": "µM"}]}]}
